The values below come from ChEMBL document CHEMBL3352791, “Thioaryl naphthylmethanone oxime ether analogs as novel anticancer agents” (J Med Chem, 2014).

For data set [1], the system named is MDA-MB-231. Put plainly: Cell cycle arrest in human […] cells assessed as accumulation at G2 phase at 2.5 uM by propidium iodide staining by FACS analysis (reference value: 22.74%). The format is functional. For orientation: In flow cytometry, cells or beads pass a laser one at a time.
Data set [2] has as its system MCF7. Put plainly: Antiproliferative activity against human ER-negative MCF7 cells after 72 hrs by MTT assay. The class given is functional, cell-based. The conditions noted are these: MCF7, 72 h.
Data set [3] can be described thus: Safety index, ratio of IC50 for human MCF10A cells to EC50 for human DLD1 cells. The conditions noted are these: MCF10A cells versus DLD1 cells, read-out: Ratio IC50/EC50. The class given is toxicity, cell-based, MCF-10A. The method in brief: (§1)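 Safety index is the IC50 in the normal cells divided by the EC50 in the cancer cells. Both values come from MTT assays: cells in DMEM with 10% FBS, serum-starved 4 h, then exposed to compound across a 100nM-50µM dose range with 0.1% DMSO as vehicle control.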

The test system of data set [4] is MDA-MB-231. Put plainly: Antiproliferative activity against human ER-positive MDA-MB-231 cells after 72 hrs by MTT assay. The format is functional, cell-based. The conditions noted are these: MDA-MB-231, 72 h.
The nature of data set [5]: Antiproliferative activity against human prostate, androgen receptor positive DU145 cells after 24 hrs by MTT assay. The format is functional, cell-based, DU-145. The conditions noted are these: du-145.
The test system of data set [6] is HeLa. Put plainly: Antiproliferative activity against human HeLa cells after 24 hrs by MTT assay. The class given is functional, cell-based. The conditions noted are these: hela.
In data set [7] the test system is MCF7. Description: Antitumor activity against human MCF7 cells xenografted in NIH-3 mouse assessed as reduction in tumor volume at 16 mg/kg, po for 29 days relative to control. The class given is functional. The conditions noted are these: MCF7, 696 h. In short, it runs like this: (§2)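 MCF-7 cells (5x10^6 in 100μl PBS) injected intraperitoneally into NIH-III nude mice; after tumor induction, groups of n=10 dosed orally daily for 29 days at 8 or 16 mg/kg/day in 1% carboxymethyl cellulose (vehicle controls). Tumor diameter by vernier calipers every third day; volume = π/6×d³ (d mean diameter).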
For orientation: A xenograft is tissue or cells of one species grown in another, often human tumour cells in immunodeficient mice.

A short description of data set [8]: Safety index, ratio of IC50 for human MCF10A cells to EC50 for human HCT116 cells. The class given is toxicity, cell-based, MCF-10A. The conditions noted are these: MCF10A cells versus HCT116 cells, read-out: Ratio IC50/EC50. In short, it runs like this: as §1
Data set [9] can be described thus: Safety index, ratio of IC50 for human MCF10A cells to EC50 for human ER-positive MDA-MB-231 cells. The conditions noted are these: MCF10A cells versus.
Data set [10] relates to MDA-MB-231. Description: Cell cycle arrest in human […] cells assessed as accumulation at S phase at 2.5 uM by propidium iodide staining by FACS analysis (reference value: 13.72%). The class given is functional.
Data set [11] concerns HEK293. Description: Antiproliferative activity against HEK293 cells after 24 hrs by MTT assay. The class given is functional, cell-based. The conditions noted are these: Homo sapiens, HEK293, 24 h. In short, it runs like this: (§3)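 MTT viability: cells seeded at 1×10^4 per well in DMEM with 10% FBS, left to adhere overnight, then serum-starved 4 h. Compounds were given at a range of doses, with 0.1% DMSO vehicle as control. EC50 was taken from dose-response curves spanning 100nM-50µM. Data are mean ± SEM from at least three independent experiments.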

Data set [12] can be described thus: Antiproliferative activity against human COLO205 cells after 24 hrs by MTT assay. The class given is functional, cell-based. The conditions noted are these: COLO 205, 24 h. In short, it runs like this: as §3
The subject of data set [13] is MDA-MB-231. Description: Induction of PTEN expression in human MDA-MB-231 cells at 1 uM after 24 hrs by qPCR analysis. The format is functional, cell-based. The method in brief:
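qPCR on MDA-MB-231 cells treated with 1µM compound; GAPDH as internal control.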

The subject of data set [14] is MCF7. Put plainly: Antitumor activity against human MCF7 cells xenografted in NIH-3 mouse assessed as effect on tumor volume at 8 mg/kg, po for 29 days relative to control. The class given is functional, organism-based. Set-up: dose 8 mg/kg. The method in brief:
as §2

Data set [15] addresses High affinity cAMP-specific and IBMX-insensitive 3',5'-cyclic phosphodiesterase 8A (Homo sapiens) (UniProt O60658). Description: Inhibition of PDE8A1 (unknown origin) activity at 1 to 10 uM. The method in brief: (§4)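 Recombinant PDE isoform activity was read by fluorescence polarization. A binding reagent complexes with the nucleotide monophosphate that the phosphodiesterase generates from cAMP/cGMP, and this raises the polarization of the labelled substrate. Reference standards were PDE1A3 10µM IBMX, PDE2A3 1nM BAY 60-7550, PDE3CAT 1µM cilostazol, PDE4CAT rolipram, PDE5CAT 0.1µM sildenafil, PDE7A […], PDE8A1 10µM BRL-50481, PDE9A1 1µM SB 36216 and PDE11A1 dipyridamole.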

In data set [16] the target is High affinity cGMP-specific 3',5'-cyclic phosphodiesterase 9A (Homo sapiens) (UniProt O76083). Put plainly: Inhibition of PDE9A1 (unknown origin) activity at 1 to 10 uM. The method in brief:
as §4

Data set [17] has as its system MDA-MB-231. Description: Inhibition of VEGF expression in human MDA-MB-231 cells at 5 uM by ELISA. The class given is functional, cell-based. On the technique in general: An ELISA detects its analyte on a solid surface through an enzyme-linked reagent.
Data set [18] has as its system MDA-MB-231. Description: Inhibition of cell migration in human MDA-MB-231 cells assessed as […] at 1 uM after 24 hrs by wound healing assay. The format is functional, cell-based.
In data set [19] the test system is MCF7. Description: Inhibition of TGFbeta expression in human MCF7 cells at 5 uM by ELISA. The format is functional, cell-based.
Data set [20] addresses Induced myeloid leukemia cell differentiation protein Mcl-1 (Homo sapiens) (UniProt Q07820). Description: Inhibition of EGF-induced phosphorylated Mcl1 in human MDA-MB-231 cells at 1 uM by ELISA. The format is cell-based.
Data set [21] deals with RAF proto-oncogene serine/threonine-protein kinase (Homo sapiens) (UniProt P04049). Put plainly: Inhibition of c-RAF (unknown origin) at 10 uM. In short, it runs like this:
(§5)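 Cell-free kinase profiling was run as a standard 33P-ATP-based in vitro kinase assay.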

The subject of data set [22] is MDA-MB-231. Put plainly: Inhibition of ALDH1 in human MDA-MB-231 cells at 5 to 20 uM after 8 days by FACS analysis. The format is functional, cell-based. The method in brief:
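ALDH1-positive MDA-MB-231 cells identified with Aldefluor reagent and quantified by flow cytometry.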

Data set [23] deals with MDA-MB-231. Put plainly: Inhibition of VEGF-C expression in human MDA-MB-231 cells at 1 uM after 24 hrs by qPCR analysis. The format is functional, cell-based. The method in brief: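 Gene expression was measured by qPCR in MDA-MB-231 breast cancer cells treated with 1µM compound. GAPDH served as the housekeeping internal control.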
The target in data set [24] is Mitogen-activated protein kinase; ERK1/ERK2 (Homo sapiens) (UniProt P27361+P28482). Description: Inhibition of basal level ERK1/2 phosphorylation in human MDA-MB-231 cells at 1 uM by ELISA. The format is cell-based.
Sequence of Mitogen-activated protein kinase; ERK1/ERK2 (Homo sapiens) (P27361 whole entry, looked up): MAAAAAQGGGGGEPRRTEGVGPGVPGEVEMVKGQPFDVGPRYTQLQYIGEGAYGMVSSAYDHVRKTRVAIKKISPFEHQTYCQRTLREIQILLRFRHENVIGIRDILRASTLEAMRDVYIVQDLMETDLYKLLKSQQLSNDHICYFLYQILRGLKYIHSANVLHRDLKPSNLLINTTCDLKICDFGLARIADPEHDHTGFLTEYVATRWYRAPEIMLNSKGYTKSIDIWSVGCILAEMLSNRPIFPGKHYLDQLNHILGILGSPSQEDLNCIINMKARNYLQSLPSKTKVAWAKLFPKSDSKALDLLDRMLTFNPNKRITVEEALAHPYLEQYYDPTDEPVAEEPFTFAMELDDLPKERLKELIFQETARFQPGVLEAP
Sequence of Mitogen-activated protein kinase; ERK1/ERK2 (Homo sapiens) (P28482 whole entry, looked up): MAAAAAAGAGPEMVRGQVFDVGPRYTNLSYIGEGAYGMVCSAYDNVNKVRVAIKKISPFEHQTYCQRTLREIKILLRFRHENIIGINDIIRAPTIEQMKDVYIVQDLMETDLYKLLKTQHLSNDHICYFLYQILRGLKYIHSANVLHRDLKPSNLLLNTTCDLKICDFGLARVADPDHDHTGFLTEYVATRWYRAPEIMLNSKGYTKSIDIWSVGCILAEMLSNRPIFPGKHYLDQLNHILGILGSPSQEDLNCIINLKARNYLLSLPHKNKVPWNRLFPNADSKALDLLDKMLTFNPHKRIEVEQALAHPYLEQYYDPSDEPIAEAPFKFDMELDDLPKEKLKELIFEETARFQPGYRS
Data set [25] relates to MDA-MB-231. Description: Antiproliferative activity against human […] cells at 2.5 to 7.5 uM by annexin V-FITC/propidium iodide staining-based flow cytometric analysis. The format is functional, cell-based.
The target of data set [26] is Proto-oncogene tyrosine-protein kinase Src (Homo sapiens) (UniProt P12931). Description: Inhibition of cSRC (unknown origin) at 10 uM. In short, it runs like this: as §5
Data set [27] has as its system Mast/stem cell growth factor receptor Kit (Homo sapiens), P10721 [D816G]. Put plainly: Inhibition of cKit D816G mutant (unknown origin) at 10 uM. In short, it runs like this: as §5
The test system of data set [28] is MDA-MB-231. Put plainly: Cytotoxicity against human MDA-MB-231 cells assessed as cell viability at 5 uM by MTT assay in presence of 100 ng/ml pertussis toxin for 16 hrs. The class given is functional, cell-based.
In data set [29] the target is Epidermal growth factor receptor (Homo sapiens) (UniProt P00533). Description: Inhibition of EGF-induced EGFR phosphorylation at Tyr992 in human MDA-MB-231 cells at 1 uM by ELISA. The class given is cell-based.
Sequence of Epidermal growth factor receptor (Homo sapiens) (P00533 whole entry): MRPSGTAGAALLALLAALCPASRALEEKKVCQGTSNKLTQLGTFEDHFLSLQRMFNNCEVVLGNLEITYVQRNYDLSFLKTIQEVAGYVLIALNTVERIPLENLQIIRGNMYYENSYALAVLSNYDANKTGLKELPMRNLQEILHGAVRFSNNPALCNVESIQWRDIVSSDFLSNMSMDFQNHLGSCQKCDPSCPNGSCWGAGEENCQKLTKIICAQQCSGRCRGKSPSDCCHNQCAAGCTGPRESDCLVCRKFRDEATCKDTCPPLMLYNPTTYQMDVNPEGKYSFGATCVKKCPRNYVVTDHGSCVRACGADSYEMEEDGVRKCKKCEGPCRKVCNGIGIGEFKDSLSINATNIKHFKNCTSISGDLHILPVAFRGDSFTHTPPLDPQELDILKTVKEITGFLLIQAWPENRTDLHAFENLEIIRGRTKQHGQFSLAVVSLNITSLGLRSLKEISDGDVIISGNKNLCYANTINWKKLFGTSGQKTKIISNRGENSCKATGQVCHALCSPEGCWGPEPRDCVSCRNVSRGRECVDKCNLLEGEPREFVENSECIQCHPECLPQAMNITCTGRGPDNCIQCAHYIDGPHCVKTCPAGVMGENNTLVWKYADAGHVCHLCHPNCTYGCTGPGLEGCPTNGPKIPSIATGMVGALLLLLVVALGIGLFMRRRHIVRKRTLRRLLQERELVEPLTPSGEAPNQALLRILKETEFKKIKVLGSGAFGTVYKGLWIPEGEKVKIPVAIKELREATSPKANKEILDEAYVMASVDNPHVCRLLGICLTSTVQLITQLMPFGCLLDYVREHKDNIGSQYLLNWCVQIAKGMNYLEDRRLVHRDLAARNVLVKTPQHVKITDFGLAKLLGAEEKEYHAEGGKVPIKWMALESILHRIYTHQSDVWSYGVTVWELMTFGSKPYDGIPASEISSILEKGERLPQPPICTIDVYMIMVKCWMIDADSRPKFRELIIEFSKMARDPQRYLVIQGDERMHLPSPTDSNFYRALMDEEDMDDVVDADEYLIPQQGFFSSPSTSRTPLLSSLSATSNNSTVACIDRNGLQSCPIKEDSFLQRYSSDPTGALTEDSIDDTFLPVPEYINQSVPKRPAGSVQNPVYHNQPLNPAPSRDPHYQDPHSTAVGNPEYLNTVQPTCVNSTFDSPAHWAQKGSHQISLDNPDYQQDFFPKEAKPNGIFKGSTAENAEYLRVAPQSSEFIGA
Data set [30] concerns MCF7. Put plainly: Induction of apoptosis in human […] cells. The class given is functional, cell-based.

Activity calls are given as the source filed them. The calls are words filed in the database; no cut-off is given here.

Sequence of RAF proto-oncogene serine/threonine-protein kinase (Homo sapiens) (P04049 whole entry): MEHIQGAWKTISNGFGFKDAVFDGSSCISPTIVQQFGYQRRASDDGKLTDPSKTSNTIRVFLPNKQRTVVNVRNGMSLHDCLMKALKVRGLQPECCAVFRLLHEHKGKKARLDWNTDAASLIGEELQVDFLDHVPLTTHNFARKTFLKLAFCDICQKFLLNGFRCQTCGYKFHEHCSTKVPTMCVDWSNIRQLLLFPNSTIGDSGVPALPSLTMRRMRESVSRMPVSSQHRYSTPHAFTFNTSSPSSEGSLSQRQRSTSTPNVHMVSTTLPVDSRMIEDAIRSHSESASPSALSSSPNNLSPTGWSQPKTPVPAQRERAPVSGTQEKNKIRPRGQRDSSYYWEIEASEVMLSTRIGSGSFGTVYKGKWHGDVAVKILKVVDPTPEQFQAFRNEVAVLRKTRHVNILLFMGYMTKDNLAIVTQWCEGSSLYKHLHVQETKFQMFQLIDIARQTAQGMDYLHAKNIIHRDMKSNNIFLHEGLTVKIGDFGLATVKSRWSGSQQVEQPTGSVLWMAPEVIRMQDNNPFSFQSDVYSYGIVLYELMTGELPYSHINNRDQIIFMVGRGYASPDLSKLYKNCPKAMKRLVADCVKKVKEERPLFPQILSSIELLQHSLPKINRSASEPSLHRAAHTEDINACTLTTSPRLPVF
Sequence of High affinity cAMP-specific and IBMX-insensitive 3',5'-cyclic phosphodiesterase 8A (Homo sapiens) (O60658 whole entry, canonical isoform): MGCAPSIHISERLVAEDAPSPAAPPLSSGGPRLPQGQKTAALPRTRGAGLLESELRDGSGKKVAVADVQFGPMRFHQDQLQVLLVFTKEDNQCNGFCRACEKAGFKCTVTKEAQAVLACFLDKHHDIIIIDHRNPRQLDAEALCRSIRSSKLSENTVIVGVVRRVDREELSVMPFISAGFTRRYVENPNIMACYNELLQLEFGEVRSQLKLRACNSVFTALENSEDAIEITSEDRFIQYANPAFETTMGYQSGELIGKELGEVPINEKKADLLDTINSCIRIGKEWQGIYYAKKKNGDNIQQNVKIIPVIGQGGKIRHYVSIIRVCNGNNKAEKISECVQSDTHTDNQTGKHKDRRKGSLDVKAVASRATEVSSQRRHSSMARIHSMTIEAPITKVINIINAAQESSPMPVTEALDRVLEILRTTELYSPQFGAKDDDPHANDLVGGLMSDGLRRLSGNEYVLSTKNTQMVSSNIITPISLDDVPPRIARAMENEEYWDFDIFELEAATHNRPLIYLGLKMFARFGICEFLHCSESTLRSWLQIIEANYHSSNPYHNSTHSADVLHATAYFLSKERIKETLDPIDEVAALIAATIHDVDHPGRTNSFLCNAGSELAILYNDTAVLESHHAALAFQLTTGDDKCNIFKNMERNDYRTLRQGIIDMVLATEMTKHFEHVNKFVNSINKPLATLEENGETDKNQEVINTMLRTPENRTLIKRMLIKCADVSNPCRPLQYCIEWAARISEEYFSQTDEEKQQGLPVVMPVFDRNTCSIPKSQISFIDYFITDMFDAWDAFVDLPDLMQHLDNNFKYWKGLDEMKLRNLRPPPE
Sequence of Induced myeloid leukemia cell differentiation protein Mcl-1 (Homo sapiens) (Q07820 whole entry): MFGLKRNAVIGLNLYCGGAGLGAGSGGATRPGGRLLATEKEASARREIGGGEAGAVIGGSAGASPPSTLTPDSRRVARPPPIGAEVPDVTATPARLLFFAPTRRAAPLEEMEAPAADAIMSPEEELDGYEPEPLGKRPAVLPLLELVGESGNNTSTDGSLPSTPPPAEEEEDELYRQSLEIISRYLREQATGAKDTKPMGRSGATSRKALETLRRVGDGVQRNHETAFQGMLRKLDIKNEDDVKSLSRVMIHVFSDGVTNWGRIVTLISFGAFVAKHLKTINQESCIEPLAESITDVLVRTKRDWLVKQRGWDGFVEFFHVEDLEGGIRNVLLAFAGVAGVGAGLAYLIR
Sequence of Mast/stem cell growth factor receptor Kit (Homo sapiens), P10721 [D816G] (P10721 whole entry D816G): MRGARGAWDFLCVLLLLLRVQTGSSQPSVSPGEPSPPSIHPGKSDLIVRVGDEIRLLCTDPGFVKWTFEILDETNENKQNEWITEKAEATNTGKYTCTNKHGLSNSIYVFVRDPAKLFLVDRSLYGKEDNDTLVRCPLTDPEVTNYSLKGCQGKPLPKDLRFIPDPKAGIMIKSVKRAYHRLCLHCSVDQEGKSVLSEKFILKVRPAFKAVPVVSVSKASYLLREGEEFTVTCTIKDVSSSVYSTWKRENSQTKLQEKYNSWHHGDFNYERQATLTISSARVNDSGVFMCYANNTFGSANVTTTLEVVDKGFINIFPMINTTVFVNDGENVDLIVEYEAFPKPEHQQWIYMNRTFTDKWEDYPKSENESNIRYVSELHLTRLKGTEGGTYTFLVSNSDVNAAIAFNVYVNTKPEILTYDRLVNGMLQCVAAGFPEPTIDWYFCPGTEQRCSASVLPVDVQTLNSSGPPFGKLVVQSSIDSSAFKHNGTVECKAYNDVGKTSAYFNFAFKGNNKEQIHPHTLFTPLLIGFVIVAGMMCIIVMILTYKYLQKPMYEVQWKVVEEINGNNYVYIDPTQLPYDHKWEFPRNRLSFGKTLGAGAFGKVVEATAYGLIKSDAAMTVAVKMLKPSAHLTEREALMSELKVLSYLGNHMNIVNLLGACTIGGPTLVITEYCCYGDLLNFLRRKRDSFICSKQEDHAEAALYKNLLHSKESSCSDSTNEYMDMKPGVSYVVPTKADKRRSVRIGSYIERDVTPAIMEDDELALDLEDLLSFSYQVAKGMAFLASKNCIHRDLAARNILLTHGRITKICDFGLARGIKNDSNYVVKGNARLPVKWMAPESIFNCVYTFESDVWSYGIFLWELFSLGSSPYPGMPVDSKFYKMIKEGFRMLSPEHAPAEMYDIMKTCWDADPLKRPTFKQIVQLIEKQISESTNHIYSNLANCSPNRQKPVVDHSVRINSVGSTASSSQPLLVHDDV

As for `CCN(CC)CCO/N=C(\c1ccc(SC)cc1)c1cccc2ccccc12.O=C(O)C(=O)O`, the Activity in data set [1] was found to be 6.22%; in data set [10], 13.65%. Further, the EC50 (in general, the concentration giving half of the maximal effect) is 3 µM in [2]; 1 µM in [4]; 9 µM in data set [5]; 7.5 µM in data set [6]; 4.2 µM in data set [12]. In addition, the selectivity ratio amounted to 1.2 in [3], 2.5 in data set [8] and 50 in data set [9]. Moreover, the inhibition in vivo (commonly the percentage by which the read-out fell short of the control) at 16 mg/kg in data set [7] was determined as 50%. Besides, the IC50 (commonly the midpoint of a concentration-inhibition curve) in data set [11] came out at 20 µM.

As to `CCN(CC)CCO/N=C(\c1ccc(SC)cc1)c1cccc2ccccc12`, the result in data set [13], in data set [25] and in data set [30] was Active. The inhibition entry in [14], in data set [15], in data set [16], in [17], in data set [19] and in data set [21] was “inactive” each time. Also, the inhibition entry in [23], in data set [26], in [27] and in data set [28] was “inactive” each time. Moreover, the inhibition entry in [18], in data set [20], in data set [22], in data set [24] and in [29] was “Active” each time.
